From PubChem
The list is not random: actives were taken first. Their share in the collection is about 1.7%.
F508del corr = F508del CFTR correction, initial screen, CFBE line, single point; CFBE cells, YFP halide quenching; stimulated with forskolin plus potentiator P3; % fluorescence drop versus neutral controls; activity (quench increase), % at 7.58 µM; 350,000 compounds, 0.36% hits;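 active = mean added fluorescence quench of at least 8% versus neutral control, with both replicates also reaching 8%; inconclusive = only one of the mean or replicate conditions met; inactive = mean below 8% and not both replicates reaching 8%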;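 note: cells transiently co-express mutant CFTR-F508del with the halide-sensitive YFP; corrector assay measuring rescue of mutant channel to the surface after 24 h compound exposure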
Cneo AK release = Cryptococcus neoformans cell lysis inducers, primary screen, AK release luminescence, single concentration; 360,000 compounds, 0.2% hits; AID 651654, 2012; lysis activity, % at 15 µM; C. neoformans lysis, adenylate kinase release luminescence, 4 h; normalised: neutral wells 0, clomiphene wells 100;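 active = mean lysis activity across replicates of at least 80%, whatever share of replicates individually reach that level; inactive = mean lysis activity below 80%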
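Material – Cryptococcus neoformans yeast cells · Quantity – 5 × 10^6 yeast cells/mL · Buffer or medium – YPD medium · Compound – single dose · Timing – 4 h static compound exposure, 37 °C, read 1 h post-reagent · Signal – adenylate kinase release luminescence · Read-out basis – lysis from increased AK signal · Benchmarks – Clomiphene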
CaV13 FRET inh = Disruptors of the CACNA1D IQ motif to Ca2+-dependent inactivation inhibitor domain association, primary screening, Förster resonance energy transfer in intact living …. HEK cells, CFP/YFP FRET ICDI-IQ, plate reader, 10 min; percent FRET-ratio fall versus neutral wells. inhibition, % at 12.3 µM. 340,000 compounds, 0.098% hits;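 active = mean replicate inhibition of at least 30% and at least 1% of replicates passing that level; inconclusive = only one of the two criteria is met; inactive = neither criterion is met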;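 note: 0% = median of the neutral control wells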
rRNA inh HTS = reduced GFP signal of wild-type E. coli, primary screen, bacterial rRNA inhibitor project, GFP/RFP fluorescence, OD600, single point; GFP signal change (wild-type ribosome), % (concentration not given with the values); E. coli WT GFP vs humanized-ribosome RFP mutants, 24 h; stronger effect = lower value; DMSO median 0, no signal -100; AID 720706, 2013; 350,000 compounds, 1.6% hits;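 active = significant combined selectivity score with lowered wild-type GFP, culture density cut under 30%, mutant RFP and density less affected; inactive = any of these conditions unmet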
AID977621 = growth inhibition of wild-type GFP E. coli, dose response, H69 mutant RFP, cherry-pick; AID 977621, 2014; shares compounds with rRNA inh HTS; E. coli wild-type GFP strain growth, fluorescence, 24 h; 1,900 tested, under 10 active; activity change, negative = inhibition at 50 µM;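 active = Wild-type ribosome reporter drop at least double the humanized mutant ribosome reporter drop, growth loss under a set limit; inconclusive = no clear call, values can overlap the other calls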;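 note: wild-type GFP and H69 mutant RFP strains grown together 50/50 in each well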
AID977628 = E. coli growth inhibition, wild-type GFP versus h24 humanized RFP strain, dose response, h24 mutant RFP vs wild-type GFP, cherry-pick; activity change, negative = inhibition at 50 µM; AID 977628, 2014; 1,900 tested, under 10 active; E. coli WT GFP strain growth, fluorescence, 24 h; shares compounds with rRNA inh HTS;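 active = compound lowering the normal-ribosome reporter at least twice as much as the humanized-ribosome reporter, growth loss under a set limit; inconclusive = no clear call, values can overlap the other calls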;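 note: wild-type GFP and h24 humanized RFP strains co-cultured 1 to 1 per well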
Numbers without * were called inactive; u = inconclusive; x = not tested or not shown.

SMILES	F508del corr	Cneo AK release	CaV13 FRET inh	rRNA inh HTS	AID977621	AID977628
Cc1noc(C)c1NC(=O)N(C)C[C@@H]1OCCCC[C@H](C)Oc2ccc(NS(=O)(=O)c3cn(C)cn3)cc2C(=O)N([C@@H](C)CO)C[C@@H]1C	-2.2	-3.8	x	3.1	x	x
COc1ccc(-c2cc(C(=O)O)nc3ccc4ccccc4c23)cc1OC	1.6	x	-4.8	-28.9*	-16.5	x
COCCOC(=O)N1C(=O)[C@@]2(c3cc(C#Cc4ccc(OC)cc4)ccc31)[C@H](c1ccc(OCCO)cc1)N1[C@H](c3ccccc3)[C@H](c3ccccc3)OC(=O)[C@H]1[C@@H]2C(=O)N1CCN(c2ncccn2)CC1	-0.1	-2.5	x	x	x	x
CS(=O)(=O)NCCSc1cc(C(F)(F)F)nc2ccccc12	1.9	x	-4.4	-19.6*	x	u
CCCNc1ccc(C(=O)OCC)cc1[N+](=O)[O-]	-2.8	1.2	3.5	-30.5*	-6.22	-11.8
COc1ccc(OCCCCN(C)Cc2ccccc2)cc1	1.0	0.1	0.2	11.8	x	x
CCN1CCN(c2ccc(S(=O)(=O)N3CCCCC3)cc2NC(=O)/C=C/c2ccc(F)cc2)CC1	-4.2	-2.5	-2.1	-1.7	x	x
CC(C)NC(=O)N(C)C[C@@H]1Oc2ccc(NC(=O)Cc3cn(C)c4ccccc34)cc2CC(=O)N([C@@H](C)CO)C[C@H]1C	-2.9	-9.6	x	0.4	x	x
CC(C)Cn1nc(NC(=O)c2cccs2)c2cc3ccccc3nc21	-1.0	2.7	-20.8	1.4	x	x
Cc1nn(-c2ccc(N3CCCCC3)nn2)c(C)c1CCC(=O)Nc1ccc(F)cc1	-1.8	-3.5	-14.1	-28.5*	-16.6	u
CCCC#Cc1ccc([C@@H]2[C@@H](CO)N3C(=O)CN(C(=O)Nc4ccccc4)C[C@H]23)cc1	x	x	x	1.6	x	x
COc1cccc(-c2ccc([C@@H]3[C@@H](CO)N4C(=O)CN(C(=O)C5CC5)C[C@@H]34)cc2)c1	4.6	x	x	-1.0	x	x
NC(=O)c1ccsc1NC(=O)COC(=O)CSc1ccc(Cl)cc1	-0.5	-3.1	15.2	-20.7*	x	u
Cc1sc(C(=O)Nc2ccc3ccccc3c2)cc1CC(=O)O	-0.5	-2.5	4.6	-31.2*	x	-5.1
O=C(Nc1ccccc1F)N1C[C@@H]2[C@H](c3ccccc31)[C@@H](CO)N2C(=O)Cc1ccccc1	0.6	-0.6	x	-43.6*	x	u
Nc1ccc(C(=O)OCCc2ccccc2)cc1	-1.3	-13.4	-10.2	-30.4*	-8.98	-4.72
COC(=O)c1sc(NC(=O)C2c3ccccc3Oc3ccccc32)c(C(=O)OC)c1C	x	x	-3.6	x	x	x
COc1ccc(NC(=O)CCN2C(=O)C3C4C=CC(C4)C3C2=O)cc1 (stereo not drawn)	-4.9	-2.5	-6.2	4.8	x	x
O=C(CSc1nnc(-c2ccncc2)n1Cc1ccco1)Nc1ccccc1Cl	x	x	-5.0	x	x	x
CSc1nc(N2CCOCC2)c2c(c1C#N)CC(C)(C)OC2	x	x	-0.1	x	x	x
CC(=O)c1cccc(NC(=O)NC2CCCCCCC2)c1	-3.2	-1.4	-3.2	-28.6	x	x
Cc1ccc2nc(N(CCN(C)C)C(=O)C3CCN(S(=O)(=O)c4cccs4)CC3)sc2c1	2.8	2.2	-2.5	-10.8*	u	x
COC(=O)C[C@H]1CC[C@H]2[C@H](COc3ccc(NC(=O)Nc4cccc(Cl)c4)cc3C(=O)N2C)O1	-3.6	-4.5	x	-7.0	x	x
O=S(=O)(NCc1cc(-c2ccccc2)no1)c1ccccc1Cl	-1.0	x	-8.9	-20.8*	-1.56	1.01
Cc1cc(NC(=O)CS(=O)(=O)c2cn(Cc3cccc(Br)c3)c3ccccc23)no1	-3.1	4.5	-5.5	-21.4*	-15.2	x
SMILES	F508del corr	Cneo AK release	CaV13 FRET inh	rRNA inh HTS	AID977621	AID977628
Cc1cc(F)ccc1-c1cc(C(=O)NCC2CCCCC2)[nH]n1	0.9	-0.8	-6.8	-36.0*	x	u
O=C(NCc1cccnc1)C1CCN(S(=O)(=O)c2cc([N+](=O)[O-])ccc2Cl)CC1	-0.9	2.8	-6.4	-3.1*	-8.06	-12.7
CCN(c1ccccc1)S(=O)(=O)c1ccc(Cl)c(C(=O)NCc2ccco2)c1	-0.9	-0.4	-2.0	-20.6*	-19.4	x
COc1ccc(C(=O)Cn2c(C)nc([N+](=O)[O-])c2Br)cc1	0.7	x	-2.5	-35.4*	x	-10.8
C[C@@H]1CN([C@@H](C)CO)C(=O)Cc2cc(NS(=O)(=O)c3ccc(F)cc3)ccc2O[C@@H]1CN(C)C(=O)Nc1ccc2c(c1)OCO2	0.7	x	x	-1.4	x	x
CO[C@@H]1CC[C@H]2CCN(C)C(=O)C[C@@H](c3ccccc3)CN(C)C(=O)c3cccc(C#N)c3OC[C@H]1O2	x	1.3	x	-1.5	x	x
CC(=O)N(C)C[C@@H]1Oc2cc(C#CC3CC3)ccc2S(=O)(=O)N([C@@H](C)CO)C[C@H]1C	0.7	x	x	-0.2	x	x
C[C@H]1CN([C@@H](C)CO)S(=O)(=O)c2ccc(/C=C/c3ccccc3)cc2O[C@@H]1CN(C)C(=O)NC1CCCC1	-3.6	17.9	x	-2.2	x	x
S=C1SCN(Cc2cccnc2)CN1Cc1cccnc1	-0.9	x	-18.9	-29.0*	-15.4	-21.7
O=C(C[C@@H]1CC[C@H]2[C@@H](COC[C@@H](O)CN2Cc2cccc(F)c2)O1)NCC1CCCCC1	1.4	-2.6	x	-0.4	x	x
CC1(C)CC(=O)c2cnc(N3CCc4ccccc43)nc2C1	-0.2	x	-2.7	-34.2*	-2.73	x
COc1ccc(C(=O)COc2ccc(F)cc2)c(O)c1	-3.3	-3.0	-7.2	-21.4*	0.437	-8.93
O=C(CC1C(=O)NCCN1CC1CCCCC1)NCc1ccc(F)cc1F (stereo not drawn)	1.0	x	-13.3	-20.1*	10.4	u
O=C(Nc1cccc(Cl)c1)N1C[C@H]2[C@@H](c3ccccc31)[C@@H](CO)N2C(=O)c1ccncc1	-2.0	-2.6	x	-23.0*	x	u
C[C@@H]1CN([C@H](C)CO)C(=O)c2cc(NC(=O)Nc3ccc(C(F)(F)F)cc3)ccc2O[C@@H](C)CCCCO[C@H]1CN(C)Cc1ccc(C(=O)O)cc1	3.3	-0.8	x	0.7	x	x
O=C(NCc1ccccc1)c1ccc(-c2cn[nH]c2)c2ccoc12	-6.1	-2.0	-5.9	-20.4*	2.65	-8.21
Cc1cc(NC(=O)CCN2C(=O)C3C4C=CC(C4)C3C2=O)ccc1Br (stereo not drawn)	-1.2	-13.1	-18.2	-21.4*	-8.32	-18
